Laboratory results as given in ChEMBL document CHEMBL4400513, “Aurone derivatives as promising antibacterial agents against resistant Gram-positive pathogens” (Eur J Med Chem, 2019).
Converted amounts (≈) assume the structure as drawn. The source made the active and inactive calls. No cut-off for these calls is given here.

Tests used:
Vibrio alginolyticus = assay: Bactericidal activity against Vibrio alginolyticus in aerobic condition; format: functional, organism-based
Procedure, shortened: (§1)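 MH broth; log-phase bacteria (OD600 ~0.6) diluted to ~10^5 bacteria/mL and exposed to two-fold serial dilutions (0–500 µM; 0.2% DMSO final as vehicle control) at 37 °C, aerobic, 18–24 h. MIC is the lowest concentration preventing visible growth (OD600). MBC is found by streaking 10 µL from no-growth wells onto agar; the MBC is the concentration where ≤1 colony grew. n = 3.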

Fusarium verticillioides = assay: Antifungal activity against Fusarium verticillioides after 2 to 5 days by two-fold serial dilutions method; format: functional
Procedure, shortened: (§2)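 Broth two-fold serial dilution MIC, 0 to 500 µM (1:2 steps), from 200 mM DMSO stocks; 0.2% DMSO final as vehicle control. Inoculum about 10^5 cells/mL. Strains maintained on potato dextrose agar and in RPMI medium. Plates held at room temperature for 2 to 5 days, OD600 read; MIC = lowest concentration preventing visible growth; independent triplicate.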

Aspergillus flavus [1] = assay: Antifungal activity against Aspergillus flavus after 2 to 5 days by two-fold serial dilutions method; format: functional; procedure, shortened: as §2
Aspergillus ochraceus [2] = assay: Fungicidal activity against Aspergillus ochraceus; format: functional, organism-based
Procedure, shortened: (§3)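 Filamentous fungi grown on potato dextrose agar and tested in RPMI medium with two-fold serial dilutions (0–500 µM, 0.2% DMSO final). Plates held at room temperature for 2 to 5 days, then OD600 read; MIC taken as the lowest concentration with no visible growth. The fungicidal endpoint is ≤1 colony after streaking 10 µL of no-growth wells on agar. n = 3.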

Aspergillus niger = assay: Antifungal activity against Aspergillus niger after 48 hrs by two-fold serial dilutions method; format: functional
Procedure, shortened: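 Two-fold serial dilution MIC, 0 to 500 µM, from 200 mM DMSO stocks; 0.2% DMSO final as vehicle control. Inoculum about 10^5 cells/mL. Organism maintained on potato dextrose agar and in RPMI. Plates incubated 48 h at 35 °C, then OD600 read; MIC taken as lowest concentration with no visible growth; n = 3 independent runs.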

Escherichia coli [3] = assay: Antimicrobial activity against Escherichia coli MRS after 18 to 24 hrs in aerobic condition by two-fold serial dilutions method; format: functional
Procedure, shortened: (§4)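 Colonies grown overnight (~16 h) in Mueller-Hinton broth at 37 °C, 200 rpm, diluted 1/100 and grown to log phase (OD600 ~0.6), then diluted to ~10^5 bacteria/mL. Exposed to 0 to 500 µM in 1:2 series (0.2% DMSO final control), aerobic, 37 °C, 18–24 h. OD600 read; MIC = lowest concentration without visible growth; n = 3.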

Shigella flexneri [4] = assay: Bactericidal activity against Shigella flexneri in aerobic condition; format: functional, organism-based; procedure, shortened: as §1
Lactococcus lactis = assay: Antimicrobial activity against Lactococcus lactis after 18 to 24 hrs in aerobic condition by two-fold serial dilutions method; format: functional; procedure, shortened: as §4
Citrobacter farmeri = assay: Antimicrobial activity against Citrobacter farmeri after 18 to 24 hrs in aerobic condition by two-fold serial dilutions method; format: functional; procedure, shortened: as §4
Stachybotrys chartarum = assay: Antifungal activity against Stachybotrys chartarum after 2 to 5 days by two-fold serial dilutions method; format: functional; procedure, shortened: as §2
Shigella flexneri [5] = assay: Antimicrobial activity against Shigella flexneri after 18 to 24 hrs in aerobic condition by two-fold serial dilutions method; format: functional; procedure, shortened: as §4
Candida albicans = assay: Antifungal activity against Candida albicans after 2 to 5 days by two-fold serial dilutions method; format: functional
Escherichia coli [6] = assay: Antimicrobial activity against Escherichia coli after 18 to 24 hrs in aerobic condition by two-fold serial dilutions method; format: functional; procedure, shortened: as §4
Arthrobacter gandavensis = assay: Bactericidal activity against Arthrobacter gandavensis in aerobic condition; format: functional, organism-based
Procedure, shortened: (§5)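 From the MIC plates, 10 µL from each well without growth was streaked onto agar suited to the organism and incubated under that organism's growth conditions. Colonies were then counted; MBC = lowest concentration allowing ≤1 colony, i.e. killing 99.9% of bacteria.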

Clostridium perfringens = assay: Induction of cell membrane permeability in Clostridium perfringens assessed as membrane integrity after 240 mins in anaerobic condition by propidium iodide staining-based assay relative to control; format: functional
Procedure, shortened: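 Log-phase bacteria resuspended in PBS at about 10^9/mL with propidium iodide 60 µM final, mixed 1:1 with two-fold serial dilutions of compound. Fluorescence (ex 530/em 590 nm) recorded over 240 min at 37 °C anaerobically. Normalised to CTAB 300 µM or nisin at 5× MIC (100% permeabilization); DMSO as vehicle. Triplicate.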

[7] = system: Mycolicibacterium smegmatis; assay: Antimicrobial activity against Mycobacterium smegmatis after 18 to 24 hrs in anaerobic condition by two-fold serial dilutions method; format: functional
Clostridium botulinum [8] = assay: Antimicrobial activity against Clostridium botulinum after 18 to 24 hrs in anaerobic condition by two-fold serial dilutions method; format: functional
Vibrio diabolicus = assay: Antimicrobial activity against Vibrio diabolicus after 18 to 24 hrs in aerobic condition by two-fold serial dilutions method; format: functional; procedure, shortened: as §4
Escherichia coli [9] = assay: Bactericidal activity against Escherichia coli in aerobic condition; format: functional, organism-based; procedure, shortened: as §5
Enterococcus faecalis [10] = assay: Antimicrobial activity against Enterococcus faecalis after 18 to 24 hrs in anaerobic condition by two-fold serial dilutions method; format: functional
Procedure, shortened: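 BHI preculture at 37 °C brought to log phase (OD600 ~0.6), then ~10^5 bacteria/mL exposed to 0 to 500 µM (1:2 dilutions, 0.2% DMSO final control). Anaerobic conditions from a gas-pack system, 37 °C, 18–24 h. OD600 read; MIC = lowest concentration with no visible growth; n = 3.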

[11] = system: Mycolicibacterium smegmatis; assay: Bactericidal activity against Mycobacterium smegmatis in anaerobic condition; format: functional, organism-based; procedure, shortened: as §5
Enterococcus faecalis [12] = assay: Bactericidal activity against Enterococcus faecalis in anaerobic condition; format: functional, organism-based; procedure, shortened: as §5
Acinetobacter baumannii = assay: Antimicrobial activity against Acinetobacter baumannii after 18 to 24 hrs in aerobic condition by two-fold serial dilutions method; format: functional; procedure, shortened: as §4
Blautia producta = assay: Antimicrobial activity against Clostridium coccoides after 18 to 24 hrs in anaerobic condition by two-fold serial dilutions method; format: functional
Procedure, shortened: (§6)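 Precultures in BHI broth at 37 °C in an anaerobic cabinet, grown to log phase (OD600 ~0.6), then seeded at ~10^5 bacteria/mL. Two-fold dilutions from 0 to 500 µM, 0.2% DMSO final as control. Plates incubated anaerobically at 37 °C for 18–24 h, OD600 read; MIC = lowest concentration giving no visible growth; independent triplicate.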

Aspergillus ochraceus [13] = assay: Antifungal activity against Aspergillus ochraceus after 2 to 5 days by two-fold serial dilutions method; format: functional; procedure, shortened: as §2
Clostridium botulinum [14] = assay: Bactericidal activity against Clostridium botulinum in anaerobic condition; format: functional, organism-based
Fusarium oxysporum [15] = assay: Antifungal activity against Fusarium oxysporum after 2 to 5 days by two-fold serial dilutions method; format: functional; procedure, shortened: as §2
[16] = system: Streptococcus thermophilus; assay: Antimicrobial activity against Streptococcus thermophilus after 18 to 24 hrs in anaerobic condition by two-fold serial dilutions method; format: functional; procedure, shortened: as §6
Klebsiella variicola = assay: Antimicrobial activity against Klebsiella variicola after 18 to 24 hrs in aerobic condition by two-fold serial dilutions method; format: functional; procedure, shortened: as §4
Fusarium oxysporum [17] = assay: Fungicidal activity against Fusarium oxysporum; format: functional, organism-based; procedure, shortened: as §3
Penicillium verrucosum = assay: Fungicidal activity against Penicillium verrucosum; format: functional, organism-based; procedure, shortened: as §3
Aspergillus flavus [18] = assay: Fungicidal activity against Aspergillus flavus; format: functional, organism-based; procedure, shortened: as §3

Compound | Activity (Vibrio alginolyticus) | MIC (Fusarium verticillioides) | MIC (Aspergillus flavus [1]) | Activity (Aspergillus ochraceus [2]) | MIC (Aspergillus niger) | MIC (Escherichia coli [3]) | Activity (Shigella flexneri [4]) | MIC (Lactococcus lactis) | MIC (Citrobacter farmeri) | MIC (Stachybotrys chartarum) | MIC (Shigella flexneri [5]) | MIC (Candida albicans) | MIC (Escherichia coli [6]) | Activity (Arthrobacter gandavensis) | Activity (Clostridium perfringens) | MIC [7] | MIC (Clostridium botulinum [8]) | MIC (Vibrio diabolicus) | Activity (Escherichia coli [9]) | MIC (Enterococcus faecalis [10]) | also measured
O=C1/C(=C/c2ccccc2)Oc2cc(O)cc(O)c21 | Active | > 500 µM | > 500 µM | Active | 62.5 µM (≈ 15.9 µg/mL) | > 500 µM | Active | 15.6 µM (≈ 3.97 µg/mL) | > 500 µM | > 500 µM | > 500 µM | > 500 µM | > 500 µM | Active | inactive | > 500 µM | 500 µM (≈ 127 µg/mL) | > 500 µM | Active | 15.6 µM (≈ 3.97 µg/mL) | Activity [11]: Active; Activity (Enterococcus faecalis [12]): Active; MIC (Acinetobacter baumannii): > 500 µM; MIC (Blautia producta): 500 µM (≈ 127 µg/mL); MIC (Aspergillus ochraceus [13]): > 500 µM; Activity (Clostridium botulinum [14]): Active; MIC (Fusarium oxysporum [15]): > 500 µM; MIC [16]: 31.2 µM (≈ 7.95 µg/mL); MIC (Klebsiella variicola): > 500 µM; Activity (Fusarium oxysporum [17]): Active; Activity (Penicillium verrucosum): Active; Activity (Aspergillus flavus [18]): Active
O=C1/C(=C/c2ccc(F)cc2)Oc2cc(O)cc(O)c21 | Active | > 500 µM | > 500 µM | Active | > 500 µM | > 500 µM | Active | 15.6 µM (≈ 4.25 µg/mL) | > 500 µM | > 500 µM | > 500 µM | > 500 µM | > 500 µM | Active | inactive | > 500 µM | 500 µM (≈ 136 µg/mL) | > 500 µM | Active | 125 to 250 µM (≈ 34 to 68.1 µg/mL) | Activity [11]: Active; Activity (Enterococcus faecalis [12]): Active; MIC (Acinetobacter baumannii): > 500 µM; MIC (Blautia producta): > 500 µM; MIC (Aspergillus ochraceus [13]): > 500 µM; Activity (Clostridium botulinum [14]): Active; MIC (Fusarium oxysporum [15]): > 500 µM; MIC [16]: 31.2 µM (≈ 8.51 µg/mL); MIC (Klebsiella variicola): > 500 µM; Activity (Fusarium oxysporum [17]): Active; Activity (Penicillium verrucosum): Active; Activity (Aspergillus flavus [18]): Active
